Measured values as given in ChEMBL document CHEMBL4339251, “Prenylated Bibenzyls from the Chinese Liverwort Radula constricta and Their Mitochondria-Derived Paraptotic Cytotoxic Activities” (J Nat Prod, 2019).
The source made the active and inactive calls. No cut-off for these calls is given here.

Assays:
A549 [1] = test: Cytotoxicity in human A549 cells assessed as reduction in cell viability at 5 uM incubated for 24 hrs in presence of pan-caspase inhibitor Z-VAD-FMK by MTT assay; assay type: functional, cell-based
NCI-H1299 [2] = test: Induction of mitochondria-derived paraptosis in human NCI-H1299 cells assessed as reduction in intensity of mitochondria fluorescence up to 24 hrs by Mito-Tracker staining based fluorescence microscopy; assay type: functional, cell-based
Procedure, shortened: (§1)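 Mitochondrial fluorescence. After treatment for the indicated times, cells were stained with Mito-Tracker Red (100 nM) and 10 000 cells per sample were analysed by flow cytometry. Cells with decreased red fluorescence were gated as "pale" cells.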

NCI-H1299 [3] = test: Induction of mitochondria-derived paraptosis in human NCI-H1299 cells assessed as formation of fluorescent vacuoles after 3 hrs by Mito-Tracker staining based fluorescence microscopy; assay type: functional, cell-based
Procedure, shortened: (§2)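 Live-cell imaging. Treated cells on coverslips were stained with Mito-Tracker Red (100 nM) at 37 °C for 30 min, washed three times with PBS and stained with Hoechst 33342 (10 μg/mL) for 15 min. Images were taken by confocal or fluorescence microscopy at the indicated times.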

NCI-H1299 [4] = test: Induction of apoptosis in human NCI-H1299 cells assessed as late apoptotic cells at 10 uM by annexinV-FITC and propidium iodide staining based flow cytometric analysis (reference value: 3.29%); assay type: functional
A549 [5] = test: Induction of mitochondria-derived paraptosis in human A549 cells assessed as formation of fusion among swollen mitochondria after 6 to 24 hrs by Mito-Tracker staining based fluorescence microscopy; assay type: functional, cell-based; procedure, shortened: as §2
U-251 = test: Cytotoxicity in human U251 cells assessed as reduction in cell viability incubated for 48 hrs by MTT assay; assay type: functional, cell-based; details: U-251, 48 h
Procedure, shortened: (§3)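 MTT viability. U251 and NCI-H1299 were grown in DMEM, the other lines in RPMI 1640, each with 10% FBS, penicillin and streptomycin, at 37 °C in 5% CO2. Cells were seeded in 96-well plates overnight and exposed to a range of concentrations. MTT (5 mg/mL) was added for 4 h, formazan was dissolved in DMSO and absorbance read at 570 nm. Three independent experiments.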

NCI-H1299 [6] = test: Cytotoxicity in human NCI-H1299 cells assessed as reduction in cell viability incubated for 48 hrs by MTT assay; assay type: functional, cell-based; details: NCI-H1299, 48 h; procedure, shortened: as §3
A549 [7] = test: Induction of mitochondria-derived paraptosis in human A549 cells assessed as formation of fluorescent vacuoles after 3 hrs by Mito-Tracker staining based fluorescence microscopy; assay type: functional, cell-based; procedure, shortened: as §2
NCI-H1299 [8] = test: Induction of apoptosis in human NCI-H1299 cells assessed as necrotic cells at 20 uM by annexinV-FITC and propidium iodide staining based flow cytometric analysis (reference value: 3.17%); assay type: functional
A549 [9] = test: Induction of apoptosis in human A549 cells assessed as induction of PARP cleavage at 2.5 to 10 uM incubated for 24 hrs by Western blot analysis; assay type: functional, cell-based
Procedure, shortened: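 Western blot. Cells were cultured overnight in six-well plates, then exposed to various concentrations for 24 h before immunoblotting.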

NCI-H1299 [10] = test: Induction of apoptosis in human NCI-H1299 cells assessed as early apoptotic cells at 10 uM by annexinV-FITC and propidium iodide staining based flow cytometric analysis (reference value: 1.26%); assay type: functional
HepG2 = test: Cytotoxicity in human HepG2 cells assessed as reduction in cell viability incubated for 48 hrs by MTT assay; assay type: functional, cell-based; details: HepG2, 48 h
Procedure, shortened: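 MTT viability. Cells were seeded in 96-well plates overnight and exposed to a range of concentrations. MTT (5 mg/mL) was added for 4 h, formazan was dissolved in DMSO and absorbance read at 570 nm. Three independent experiments.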

NCI-H1299 [11] = test: Induction of apoptosis in human NCI-H1299 cells assessed as necrotic cells at 10 uM by annexinV-FITC and propidium iodide staining based flow cytometric analysis (reference value: 3.17%); assay type: functional
NCI-H1299 [12] = test: Induction of apoptosis in human NCI-H1299 cells assessed as late apoptotic cells at 20 uM by annexinV-FITC and propidium iodide staining based flow cytometric analysis (reference value: 3.29%); assay type: functional
SMMC-7721 = test: Cytotoxicity in human SMMC7721 cells assessed as reduction in cell viability incubated for 48 hrs by MTT assay; assay type: functional, cell-based; details: SMMC-7721, 48 h; procedure, shortened: as §3
A549 [13] = test: Induction of mitochondria-derived paraptosis in human A549 cells assessed as reduction in intensity of mitochondria fluorescence up to 24 hrs by Mito-Tracker staining based fluorescence microscopy; assay type: functional, cell-based; procedure, shortened: as §1
NCI-H1299 [14] = test: Induction of mitochondria dysfunction in human NCI-H1299 cells assessed as mitochondrial membrane potential incubated for 1 hr by JC-1 dye based flow cytometry relative to 0 hrs control; assay type: functional
Procedure, shortened: (§4)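 Membrane potential. After treatment for the indicated times, ΔΨm was measured by JC-1 (5 μg/mL) staining and flow cytometry, relative to the 0 h control. Mean ± SD, n = 3.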

A549 [15] = test: Induction of apoptosis in human A549 cells assessed as early apoptotic cells at 20 uM by annexinV-FITC and propidium iodide staining based flow cytometric analysis (reference value: 1.47%); assay type: functional
A549 [16] = test: Induction of cytoplasmic vacuolization in human A549 cells at 10 uM treated for 3 hrs after pre-treatment with pan-caspase inhibitor Z-VAD-FMK for 1 hr by optical microscopy; assay type: functional, cell-based
Procedure, shortened: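 Caspase-inhibitor morphology. Cells were treated with DMSO, 20 μM Z-VAD-FMK, 10 μM compound, or the combinations for 3 h, then imaged by optical microscopy.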

A549 [17] = test: Induction of mitochondria dysfunction in human A549 cells assessed as mitochondrial membrane potential incubated for 1 hr by JC-1 dye based flow cytometry relative to 0 hrs control; assay type: functional; procedure, shortened: as §4
A549 [18] = test: Induction of ROS generation in human A549 cells after 1 hr by DCFH-DA staining based flow cytometry relative to untreated control; assay type: functional
Procedure, shortened: (§5)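 ROS by flow cytometry. Cells were exposed for the indicated times, then stained with DCFH-DA (10 μM). DCF mean fluorescence intensity was compared with untreated control. Mean ± SD, n = 3.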

A549 [19] = test: Induction of apoptosis in human A549 cells assessed as necrotic cells at 10 uM by annexinV-FITC and propidium iodide staining based flow cytometric analysis (reference value: 1.44%); assay type: functional
NCI-H1299 [20] = test: Induction of ROS generation in human NCI-H1299 cells by DCFH-DA staining based flow cytometry; assay type: functional, cell-based; details: TDE = time-dependent effect; procedure, shortened: as §5
KB = test: Cytotoxicity in human KB cells assessed as reduction in cell viability incubated for 48 hrs by MTT assay; assay type: functional, cell-based; procedure, shortened: as §3
A549 [21] = test: Induction of cytoplasmic vacuolization in human A549 cells; assay type: functional, cell-based
MCF7 = test: Cytotoxicity in human MCF7 cells assessed as reduction in cell viability incubated for 48 hrs by MTT assay; assay type: functional, cell-based; details: MCF7, 48 h; procedure, shortened: as §3
NCI-H1299 [22] = test: Induction of mitochondria-derived paraptosis in human NCI-H1299 cells assessed as formation of fusion among swollen mitochondria after 6 to 24 hrs by Mito-Tracker staining based fluorescence microscopy; assay type: functional, cell-based; procedure, shortened: as §2
NCI-H1299 [23] = test: Induction of ROS generation in human NCI-H1299 cells after 1 hr by DCFH-DA staining based flow cytometry relative to untreated control; assay type: functional; procedure, shortened: as §5
A549 [24] = test: Induction of ROS generation in human A549 cells by DCFH-DA staining based flow cytometry; assay type: functional, cell-based; details: TDE = time-dependent effect; procedure, shortened: as §5
A549 [25] = test: Induction of apoptosis in human A549 cells assessed as early apoptotic cells at 10 uM by annexinV-FITC and propidium iodide staining based flow cytometric analysis (reference value: 1.47%); assay type: functional

For `COC(=O)c1c(CCc2ccccc2)cc(O)c(CC=C(C)C)c1O`, the Activity (A549 [1]) was “Active”, the Activity (NCI-H1299 [2]) was “Active” and the Activity (NCI-H1299 [3]) was “Active”. The Activity (NCI-H1299 [4]) was 3.36%, the Activity (A549 [5]) was “Active” and the IC50 (U-251) was 9 µM. For the same molecule, the IC50 (NCI-H1299 [6]) was 5.1 µM, the Activity (A549 [7]) was “Active” and the Activity (NCI-H1299 [8]) was 3.49%. For the same molecule, the Activity (A549 [9]) was “inactive”, the Activity (NCI-H1299 [10]) was 0.57% and the IC50 (HepG2) was 6.3 µM. The Activity (NCI-H1299 [11]) was 3.75%, the Activity (NCI-H1299 [12]) was 2.95% and the IC50 (SMMC-7721) was 8.6 µM. The Activity (A549 [13]) was “Active”, the Activity (NCI-H1299 [14]) was 25% and the Activity (A549 [15]) was 2.44%. For the same molecule, the Activity (A549 [16]) was “Active”, the Activity (A549 [17]) was 50% and the “fold change (FC)” value (A549 [18]) was 20. The Activity (A549 [19]) was 2.02%, the Activity (NCI-H1299 [20]) was “Tde” and the IC50 (KB) was 6.7 µM. For the same molecule, the Activity (A549 [21]) was “Active”, the IC50 (MCF7) was 10.2 µM and the Activity (NCI-H1299 [22]) was “Active”. For the same molecule, the “fold change (FC)” value (NCI-H1299 [23]) was 30, the Activity (A549 [24]) was “Tde” and the Activity (A549 [25]) was 0.75%.
